Results from publication PMC6087491 (Bioorganic & medicinal chemistry, 2018).
Like-named read-outs stand apart in the source and are kept apart here.

Experiments:
CAR cell line = experiment: MTT antiproliferative assay against cisplatin-resistant oral squamous; type: cell-based, human
Summary of the method: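 Cells are a CAL27-derived line selected through 10 cycles of 10–80 μM cisplatin and maintained in DMEM/10% FBS with penicillin, streptomycin, 2 mM L-glutamine and 80 μM cisplatin. They were seeded at 2×10^4 cells/well and exposed to 0–100 μM test compound (0.5% DMSO vehicle) for 48 or 72 h. MTT (500 μg/ml) was added for 4 h at 37 °C, formazan was dissolved in DMSO, and A570 was read. Viability is expressed as % of control.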

CAR xenograft = experiment: In vivo antitumor activity in CAR xenograft nude mouse model; design: species or system BALB/c nude mice
Summary of the method: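 Male 4-week-old BALB/c nude mice; CAR cells (cisplatin-resistant CAL27, cultured with 80 μM cisplatin), 1×10^7/mouse in medium:Matrigel 1:1, injected s.c. into flank. At ~50 mm3 (day 22), randomised into four groups; test compound oral 25, 50 or 100 mg/kg once daily ×30 in 1,2-propanediol; controls vehicle only. Caliper tumor size ([…]); tumors excised, weighed day 31.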

[1] = Preliminary pharmacokinetic study of compound 12 in rats; details: single oral 100 mg/kg, PO-1 and PO-2 formulations, 0.5-24 h
[2] = Toxicity monitoring and blood biochemical analysis in CAR xenograft nude mice; type: in vivo, BALB/c nude mice
[3] = read-out: IC50 (concentration for 50% antiproliferative effect), CAR cells, 48 h
[4] = read-out: IC50 (concentration for 50% antiproliferative effect), CAR cells, 72 h

4-[(E)-2-(3,5-dimethoxyphenyl)ethenyl]phenol [Pterostilbene, reference compound]
IC50 (CAR cell line; [3]): 100 ± 4.78 µM
IC50 (CAR cell line; [4]): 98.3 ± 5.21 µM

N.N.[Cl][Pt][Cl] [Cisplatin, reference compound]
IC50 (CAR cell line; [3]): > 100 µM
IC50 (CAR cell line; [4]): > 100 µM

COc1cc(/C=C/c2ccc(OC(=O)C(C)(CO)CO)cc2)cc(OC)c1 [Compound 12, 4-(3,5-Dimethoxystyryl)phenyl-3-hydroxy-2-(hydroxymethyl)-2-methylpropanoate]
inhibitory effects on CAR tumor size and weight (CAR xenograft; 25, 50 and 100 mg/kg PO once daily for 30 days): dose- and time-dependent inhibitory effects
antitumor activity (CAR xenograft; lowest oral dose 25 mg/kg/day): Obvious antitumor activity
blood concentration of compound 12 [1]: not detected
changes in body weight, food consumption and behavior vs untreated control ([2]; 25, 50 and 100 mg/kg PO QD×30): no obvious changes
blood analysis, 12-fed groups vs control group ([2]; total protein, albumin, creatinine, BUN, uric acid, glucose, 25-100 mg/kg QD×30): no significant difference

(E)-4-(3,5-Dihydroxystyryl)phenyl 3-hydroxy-2-(hydroxymethyl)-2-methylpropanoate [Compound 20]
IC50 (CAR cell line; [3]): 52 ± 2.6 µM
IC50 (CAR cell line; [4]): 50.3 ± 1.98 µM

(E)-4-(3-Acetoxy-5-((3-hydroxy-2-(hydroxymethyl)-2-methylpropanoyl)oxy) styryl)phenyl 3-hydroxy-2-(hydroxymethyl)-2-methylpropanoate [Compound 27]
IC50 (CAR cell line; [3]): 122 ± 2.69 µM
IC50 (CAR cell line; [4]): 119 ± 2.19 µM

(E)-4-(3-Acetoxy-5-methoxystyryl)phenyl 3-hydroxy-2-(hydroxymethyl)-2-methylpropanoate [Compound 18]
IC50 (CAR cell line; [3]): 169 ± 3.19 µM
IC50 (CAR cell line; [4]): 133 ± 2.45 µM

(E)-4-(3-Hydroxy-5-((3-hydroxy-2-(hydroxymethyl)-2-methylpropanoyl)oxy) styryl)phenyl 3-hydroxy-2-(hydroxymethyl)-2-methylpropanoate [Compound 25]
IC50 (CAR cell line; [3]): 105 ± 1.98 µM
IC50 (CAR cell line; [4]): 113 ± 2.77 µM

(E)-5-(4-((3-Hydroxy-2-(hydroxymethyl)-2-methylpropanoyl)oxy)styryl)-1,3-phenylene diacetate [Compound 22]
IC50 (CAR cell line; [3]): 103 ± 4.58 µM
IC50 (CAR cell line; [4]): 116 ± 3.96 µM

(E)-5-(4-((3-Hydroxy-2-(hydroxymethyl)-2-methylpropanoyl)oxy)styryl)-1,3-phenylene diacetate [Compound 23]
IC50 (CAR cell line; [3]): 54.9 ± 2.59 µM
IC50 (CAR cell line; [4]): 114 ± 3.25 µM

(E)-5-(4-Hydroxystyryl)-1,3-phenylene bis(3-hydroxy-2-(hydroxymethyl)-2-methylpropanoate) [Compound 24]
IC50 (CAR cell line; [3]): 90.4 ± 3.65 µM
IC50 (CAR cell line; [4]): 76.9 ± 3.22 µM
